The values that follow come from ChEMBL document CHEMBL1250546, “Synthesis of non-purine analogs of 6-aryl-9-benzylpurines, and their antimycobacterial activities. Compounds modified in the imidazole ring” (Bioorg Med Chem, 2010).

One test concerns Staphylococcus aureus. Put plainly: Antibacterial activity against Staphylococcus aureus. The format is functional.
For a further test, the system named is Vero. Put plainly: Cytotoxicity against african green monkey Vero cells. The format is cell-based. As to conditions: Chlorocebus sabaeus. A digest of the protocol:
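Mammalian-cell toxicity was measured in VERO cells and expressed as EC₅₀.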

Test [1] relates to Mycobacterium tuberculosis. In words: Antibacterial activity against Mycobacterium tuberculosis H37Rv ATCC 27294 after 7 days by microplate alamar blue assay. The format is functional. The settings on record: H37Rv ATCC 27294, 168 h. In outline:
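Microplate alamar blue assay in 7H12 medium against M. tuberculosis H37Rv ATCC 27294 and against rifampicin-, isoniazid-, streptomycin- and kanamycin-resistant Mtb strains. Bacteria were incubated with test samples for 7 days, then fluorescence was read. MIC is the lowest concentration giving at least a 90% fluorescence reduction relative to untreated controls.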
A general note: Resazurin is reduced to fluorescent resorufin, in cell work by metabolically active cells.

For another test, the system named is Escherichia coli. In words: Antibacterial activity against Escherichia coli. It is filed as functional.
Test [2] in a line: Selectivity index, ratio of EC50 for african green monkey Vero cells to MIC for Mycobacterium tuberculosis H37Rv ATCC 27294. It is filed as functional.
In test [3] the test system is Mycobacterium tuberculosis. Put plainly: Antibacterial activity against Mycobacterium tuberculosis. The format is functional.

Converted amounts (≈) assume the structure as drawn.

In the case of `COc1ccc(Cn2nnc3c(-c4ccco4)ncnc32)cc1`, the MIC in the test with Staphylococcus aureus is > 32 µg/mL; in test [1] it was 2.4 µM (≈ 0.738 µg/mL); in the test on Escherichia coli, > 90 µg/mL. Besides, in the test with Vero, the 50% effective concentration (EC50) is > 130 µM. Moreover, in test [2], the “Selectivity Index” value is recorded as >54.
For `COc1ccc(Cn2ncc3c(-c4ccco4)ncnc32)cc1`, the MIC with Staphylococcus aureus is > 32 µg/mL; in test [1] it was 3.6 µM (≈ 1.1 µg/mL); in the test on Escherichia coli it was > 90 µg/mL. The EC50 with Vero is > 327 µM. The “Selectivity Index” value in test [2] is listed as >91.
As to `COc1ccc(Cn2ccc3c(-c4ccco4)ncnc32)cc1`, the MIC in the test on Staphylococcus aureus is > 32 µg/mL; in test [1], 0.16 µM (≈ 0.0489 µg/mL); against Escherichia coli, > 90 µg/mL. Further, in the test on Vero, the 50% effective concentration (EC50) was > 131 µM. Further, in test [2], the “Selectivity Index” value was >756.
`COc1ccc(Cn2ccc3c(-c4cccs4)ncnc32)cc1` registered an EC50 with Vero of 40 µM. This compound also returned an MIC in test [1] of 0.35 µM (≈ 0.112 µg/mL). In addition, the “Selectivity Index” value in test [2] worked out at 114.
On to `COc1ccc(Cn2ccc3c(-c4ccco4)nc(Cl)nc32)cc1`, for which the results for the MIC (against Staphylococcus aureus; in test [1]; in the test on Escherichia coli) were > 32 µg/mL, 0.08 µM (≈ 0.0272 µg/mL) and > 90 µg/mL, respectively. This compound also displayed an EC50 with Vero of 85 µM. In test [2], the “Selectivity Index” value turned out to be 1063.
In the test on Vero, `COc1ccc(Cn2ccc3c(-c4cccs4)nc(Cl)nc32)cc1` came in with a concentration giving a half-maximal response (EC50) of 76 µM. The compound further had a minimal inhibitory concentration (MIC) in test [1] of 0.11 µM (≈ 0.0391 µg/mL). The “Selectivity Index” value in test [2] was 691.
As for `COc1ccc(Cn2ccc3c(-c4ccco4)nc(OC)nc32)cc1`, in the test with Vero, the half-maximal effective concentration (EC50) stood at 45 µM. In test [1], this compound displayed an MIC of 0.22 µM (≈ 0.0738 µg/mL). In addition, in test [2], the “Selectivity Index” value was determined as 205.
For `COc1ccc(C(=O)c2cn(C)c3c(-c4ccco4)ncnc23)cc1`, the MIC against Staphylococcus aureus was > 32 µg/mL; in test [1] it was 192 µM (≈ 64 µg/mL); in the test with Escherichia coli it was > 90 µg/mL.
The corresponding values for `COc1ccc(C(=O)c2c[nH]c3c(-c4ccco4)ncnc23)cc1` are > 32 µg/mL, > 300 µM and > 90 µg/mL.
On to `COc1ccc(Cc2cn(C)c3c(-c4ccco4)ncnc23)cc1`, for which the minimal inhibitory concentration (MIC) against Staphylococcus aureus is > 32 µg/mL; in test [1], 97 µM (≈ 31 µg/mL); against Escherichia coli it was > 90 µg/mL.
`COc1ccc(Cn2cnc3c(-c4cccs4)nc(Cl)nc32)cc1`: in test [3], inhibition of growth (MIC) required 0.78 µg/mL (≈ 2.19 µM).
Regarding `COc1ccc(Cn2cnc3c(-c4ccco4)ncnc32)cc1`, the values for the MIC in test [3] and in test [1] were 1.65 µg/mL (≈ 5.39 µM) and 2.1 µM (≈ 0.643 µg/mL), respectively. For the same compound, the concentration for a half-maximal effect (EC50) in the test on Vero is > 206 µM. In addition, the “Selectivity Index” value in test [2] was >98.
In the case of `COc1ccc(Cn2cnc3c(-c4ccco4)nc(Cl)nc32)cc1`, the MIC in test [3] came out at 0.39 µg/mL (≈ 1.14 µM); in test [1], 0.36 µM (≈ 0.123 µg/mL). Besides, the EC50 in the test with Vero was > 117 µM. In test [2], the “Selectivity Index” value is reported as >325.
In test [3], `CO[C@H]1/C=C/O[C@@]2(C)Oc3c(C)c(O)c4c(O)c(c(/C=N/N5CCN(C)CC5)c(O)c4c3C2=O)NC(=O)/C(C)=C\C=C\[C@H](C)[C@H](O)[C@@H](C)[C@@H](O)[C@@H](C)[C@H](OC(C)=O)[C@@H]1C` [RIFAMPIN] returned an MIC of 0.25 µg/mL (≈ 0.304 µM).

In general, MIC refers to the smallest concentration in the dilution series that meets the test's criterion for growth inhibition. Usually EC50 stands for the concentration needed to bring the measured effect to its halfway point.
